Measured values gathered from unrelated publications.
Each line is one published result; the experiments were not run side by side.
Cell line: CCRF-CEM
Observed: cell growth or viability

SMILES | method | time | IC50
COc1ccc2oc(C(=O)c3ccccc3)cc2c1-c1ccccc1 | – | 72 h | > 50000 nM
O=C(CN1C(=O)SC(=Cc2ccccc2)C1=O)Nc1ccc(Cl)cc1C(F)(F)F | MTT | 48 h | 47500 nM
COc1ccccc1C(=O)c1cc2c(-c3ccccc3)c(OC)ccc2o1 | – | 72 h | > 50000 nM
CC(=O)O[C@H]1C(=O)[C@@]2(C)[C@H]([C@H](OC(=O)c3ccccc3)[C@]3(O)C[C@H](OC(=O)[C@H](O)[C@@H](NC(=O)c4ccccc4)c4ccccc4)C(C)=C1C3(C)C)[C@]1(OC(C)=O)CO[C@@H]1C[C@@H]2O | MTT | 48 h | 310 nM
COc1ccc(/C=C\c2cc(OC)c(OC)c(OC)c2)cc1O | – | 72 h | 1.8 nM
O=C1C(=Cc2ccccc2)CN(C(=O)CCCC(=O)N2CC(=Cc3ccccc3)C(=O)C(=Cc3ccccc3)C2)CC1=Cc1ccccc1 | – | 72 h | 2030 nM
O=C(CN1C(=O)SC(=Cc2ccc(F)cc2)C1=O)Nc1ccc(Cl)cc1C(F)(F)F | MTT | 48 h | 38000 nM
COc1cccc2c1C(=O)c1c(O)c3c(c(O)c1C2=O)C[C@@](O)(C(=O)CO)C[C@@H]3O[C@H]1C[C@H](N)[C@H](O)[C@H](C)O1 | resazurin | 72 h | 10 nM
CCOC(=O)c1cc(CCc2ccc(OC)cc2)sc1N | – | 48 h | 1900 nM
COc1cc(OC)cc(C(=O)c2cc3c(-c4ccccc4)c(OC)ccc3o2)c1 | – | 72 h | > 50000 nM
COC(=O)c1cc(CCc2ccccc2OC)sc1N | – | 48 h | 1200 nM
COc1cccc(C(=O)c2cc3c(-c4ccccc4)c(OC)ccc3o2)c1 | – | 72 h | 5400 nM
CCOC(=O)c1cc(CCc2cc(OC)ccc2OC)sc1N | – | 48 h | 400 nM
O=C1NC(=NCc2cccs2)S/C1=C\c1ccc2ncccc2c1 | – | – | 2500 nM
COC(=O)c1cc(-c2cc(OC)ccc2OC)sc1N | – | 48 h | 30000 nM
CC[C@]1(O)C[C@H]2CN(CCc3c([nH]c4ccccc34)[C@@](C(=O)OC)(c3cc4c(cc3OC)N(C=O)[C@H]3[C@@](O)(C(=O)OC)[C@H](OC(C)=O)[C@]5(CC)C=CCN6CC[C@]43[C@@H]65)C2)C1 | fluorescence | 72 h | 10.4 nM
COc1ccc(OC)c(-c2cc(C#N)c(N)s2)c1 | – | 48 h | 12000 nM
O=C1C(=Cc2ccccc2)CN(C(=O)CCCCCCC(=O)N2CC(=Cc3ccccc3)C(=O)C(=Cc3ccccc3)C2)CC1=Cc1ccccc1 | – | 72 h | 2280 nM
CCOC(=O)c1cc(CCc2ccccc2OC)sc1N | – | 48 h | 20000 nM
O=C1C(=Cc2ccccc2)CN(C(=O)C(=O)N2CC(=Cc3ccccc3)C(=O)C(=Cc3ccccc3)C2)CC1=Cc1ccccc1 | – | 72 h | 750 nM
Cc1ccc(C=C2SC(=O)N(CC(=O)Nc3ccc(F)cc3F)C2=O)cc1C | MTT | 48 h | 31900 nM
COC(=O)c1c(N)sc(CCc2cc(OC)ccc2OC)c1C | – | 48 h | 30000 nM
